A selection: hits, their analogues and other compounds. The true share with any hit is near 1.3%.
ERp5 block = inhibitors of ERp5-driven insulin aggregation, primary screen, biochemical, turbidity, absorbance 650 nm, single point; 90 min; inhibition, % at 9.99 µM; 350,000 tested, 0.05% active;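 active means mean replicate inhibition above about 25%, with every replicate also reaching it, limit read from the data, passing the limit was not always enough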
PDI turbidity = inhibitors of human PDI, primary screen, biochemical, turbidity, single point, plate reader; Protein disulfide-isomerase (Homo sapiens), P07237; 350,000 tested, 0.052% active; PDI insulin aggregation turbidity, A650, 90 min; inhibition, % at 10 µM; AID 588391, 2011;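 active means mean inhibition across replicates of 30% or more, whatever share of single replicates reach that level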
Target sequence (P07237 whole entry, looked up): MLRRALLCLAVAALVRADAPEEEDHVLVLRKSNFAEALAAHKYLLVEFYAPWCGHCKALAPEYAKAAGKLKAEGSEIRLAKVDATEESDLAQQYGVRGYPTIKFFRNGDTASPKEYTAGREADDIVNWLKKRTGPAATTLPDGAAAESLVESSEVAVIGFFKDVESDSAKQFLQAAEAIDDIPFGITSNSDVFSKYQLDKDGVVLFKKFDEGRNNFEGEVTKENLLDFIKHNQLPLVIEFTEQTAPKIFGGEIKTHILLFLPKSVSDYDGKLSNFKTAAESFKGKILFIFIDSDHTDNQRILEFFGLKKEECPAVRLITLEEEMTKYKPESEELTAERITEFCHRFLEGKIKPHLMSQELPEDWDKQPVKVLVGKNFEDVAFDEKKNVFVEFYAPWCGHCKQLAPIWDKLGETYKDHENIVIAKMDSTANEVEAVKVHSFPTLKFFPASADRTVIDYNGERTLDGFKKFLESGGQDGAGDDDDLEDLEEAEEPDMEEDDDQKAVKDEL
SIRT5 inh = SIRT5 desuccinylase inhibitors, primary screen, biochemical, fluorescence imaging, single point, set 5 | 330,000 tested, 1.1% active | inhibition, % at 15 µM | NAD-dependent protein deacylase sirtuin-5, mitochondrial (Homo sapiens), Q9NXA8 | Purified SirT5, succinyl-peptide AMC, trypsin-coupled fluorescence; in the data active means inhibition above about 15%
MLL AF4-AF9 inh = inhibitors of AF4 peptide binding to AF9, primary screen, biochemical, AlphaScreen, biotin-AF4 peptide, FLAG-AF9, single point; Protein AF-9 (Homo sapiens), P42568; inhibition, % at 10 µM; 350,000 tested, 0.47% active;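 active means every replicate reaching a set inhibition limit, whatever the replicate mean, cut at about 25% in these data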;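 further: 0% = plate neutral control median and 100% = total signal loss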
FN deposition inh = inhibitors of fibronectin matrix deposition, primary screen, AH1F cells, Alexa488-fibronectin fluorescence, plate reader; 350,000 tested, 0.086% active; AH1F fibroblasts, overnight; inhibition, % at 12.6 µM;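 active means mean inhibition across replicates of 30% or more, regardless of how many single replicates reach that level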;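 further: positive control wells lacked labelled fibronectin entirely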
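Assay system: AH1F fibroblasts / Quantity: 10000 cells per well / Medium: DMEM plus 2% serum, read in PBS / Reagent: labelled fibronectin 24 nM / Dosing: single dose, pinned / Times: 1 h cell attachment, overnight exposure to compound and label / Signal: fluorescence, ex 485 nm, em 525 nm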
The depositor's hits bear a star; · = not tested or not shown; ! = a repeat was not active.

SMILES | ERp5 block | PDI turbidity | SIRT5 inh | MLL AF4-AF9 inh | FN deposition inh
CC(=O)Nc1ccc(NC(=O)Cn2nc([N+](=O)[O-])c(Br)c2C)cc1 | -1 | 1 | 0 | -1 | 4
C[C@H]1CN([C@@H](C)CO)S(=O)(=O)c2ccc(C#Cc3cccc(F)c3)cc2O[C@H]1CN(C)S(=O)(=O)c1ccccc1F | 12 | · | 42* | -3 | 5
CN1CCN(C(=O)C[C@H]2C[C@H]3c4cc(NC(=O)C5CCC5)ccc4O[C@H]3[C@@H](CO)O2)CC1 | 6 | · | -5 | -3 | ·
COc1ccc(N2C(=O)CC(N(CCc3ccccc3)C(=O)/C=C/C(=O)O)C2=O)cc1 (stereo unspecified) | 3 | 6 | -6 | -1 | -10
C[C@@H]1CN([C@H](C)CO)C(=O)c2cc(NS(=O)(=O)c3ccccc3)ccc2O[C@@H]1CN(C)Cc1ccc(Oc2ccccc2)cc1 | 4 | · | 17* | 3 | ·
COc1ccc(NC(=O)Nc2ccc3c(c2)C(=O)N([C@@H](C)CO)C[C@@H](C)[C@@H](CN(C)Cc2ccc(C(=O)Nc4ccccc4N)cc2)O3)cc1 | -8 | · | 16* | 2 | -1
COCC#Cc1ccc2c(c1)O[C@@H](CN(C)C(=O)Nc1ccc(OC)cc1)[C@H](C)CN([C@@H](C)CO)S2(=O)=O | 6 | · | 4 | 0 | 3
CN(C)CC/C=C1\c2cc(Cl)ccc2Sc2cc(F)c(F)cc21 | 2 | -3 | -6 | 31* | -6
CCOC(=O)Cc1nnc(NC(=O)CCc2ccccc2)s1 | -5 | -1 | 17* | -2 | -7
COc1ccccc1NS(=O)(=O)c1cc(N2Cc3ccccc3C2=N)ccc1N1CCOCC1 | 0 | 0 | -2 | 4 | -5
Cc1ccc(S(=O)(=O)NC(CC(C)C)C(=O)NCC(c2ccco2)N2CCCCC2)cc1 (stereo unspecified) | 6 | 8 | -4 | · | ·
O=C(O)c1cccc(S(=O)(=O)Nc2ccccc2Cc2ccccc2)c1 | 9 | 18 | -2 | 44* | 2
CC(=O)NC[C@@H]1[C@@H](c2ccc(-c3ccccc3F)cc2)[C@@H](CO)N1CCC(F)(F)F | -1 | · | 25* | 1 | 4
OC[C@@H]1[C@H](c2ccc(C#CC3CCCC3)cc2)[C@H]2CN(CCC(F)(F)F)CCCCN12 | 3 | · | 2 | 25* | ·
O=S(=O)(c1ccccc1)N1CCCCN2[C@H](C1)[C@@H](c1ccc(C#CC3CCCC3)cc1)[C@@H]2CO | -4 | · | 15* | 2 | -3
O=C1CCCc2nc(N3CCN(c4ccccc4)CC3)ncc21 | · | 4 | · | · | ·
CC(C)=NNc1nc2c(c(=O)[nH]c(=O)n2C)n1CCc1ccccc1 | 0 | 7 | 37* | 18 | -3
CCC(C)[C@H]1CN=C(N)N1CCCc1cc(OC)c(OC)c(OC)c1 (stereo partly specified) | 1 | -4 | 23* | -1 | 2
O=C(CN1C(=O)S/C(=C\C=C\c2ccccc2)C1=O)N1CCCCC1 | · | -3 | · | · | ·
Oc1cccc(C=NNc2ccccn2)c1 | 3 | 0 | -2 | 5 | 1
O=C(Nc1nccs1)[C@H]1[C@H](CO)[C@H]2Cn3c(cccc3=O)[C@H]2N1C(=O)C1CCC1 | -2 | · | 16* | 1 | ·
C/C=C/c1ccc2c(c1)O[C@@H](CN(C)CC1CCCC1)[C@H](C)CN([C@@H](C)CO)S2(=O)=O | 0 | · | 18* | 6 | 6
CN(C)C(=O)C[C@H]1C[C@H]2c3cc(NS(C)(=O)=O)ccc3O[C@H]2[C@@H](CO)O1 | 33* | · | 1 | 0 | 1
Cc1ncc(CN2CCCC(C(=O)Nc3ccc(-c4ccco4)cc3)C2)cn1 (stereo unspecified) | 4 | -2 | 1 | 40* | -9
CCC(=O)Nc1ccc2c(c1)OC[C@H](C)N(Cc1cccnc1)C[C@@H](C)[C@H](OC)CN(C)C2=O | -1 | · | -5 | -9 | -14
SMILES | ERp5 block | PDI turbidity | SIRT5 inh | MLL AF4-AF9 inh | FN deposition inh
CCSc1nnc(NC(=O)CSc2sc3c(O)cc(=O)[nH]c3c2C#N)s1 | 1 | 4 | 32* | -1 | -6
CN(C)C(=O)CSc1n[nH]c(=O)[nH]c1=O | -2 | -4 | 0 | 1 | 14
COc1cc2[nH]c(=O)n(CCCC(=O)N3CC=C(c4ccccc4)CC3)c(=O)c2cc1OC | · | -3 | · | · | 11
C[C@H](CO)N1C[C@H](C)[C@@H](CN(C)Cc2cccnc2)Oc2cc(C#CC3CCCCC3)ccc2S1(=O)=O | 2 | · | -7 | 6 | ·
O=C(CCNC(=O)c1ccc(Cl)cc1)Nc1ccccc1Cl | -5 | -23 | 2 | 5 | 1
CC(C)OC(=O)N(C)C[C@@H]1OCc2cn(nn2)CCCC(=O)N([C@@H](C)CO)C[C@@H]1C | 0 | · | 16* | -4 | -5
CCOc1ccc(CCN2C(=O)C(=O)N([C@@H](CC(C)C)CN3CCC[C@@H]3CN3C(=O)C(=O)NC[C@@H]3Cc3ccccc3)C[C@@H]2Cc2ccc(O)cc2)cc1 | 2 | 54* | -2 | 4 | 5
Cc1cc(C)n(CC(=O)NNC(=O)c2cncc(Br)c2)n1 | 1 | 1 | 3 | -8 | 4
COCC(=O)N(C)C[C@H]1Oc2cc(C#CC(C)(C)O)ccc2S(=O)(=O)N([C@@H](C)CO)C[C@H]1C | 68* | · | -3 | -7 | ·
COc1ccc2c3c(n(C)c2c1)[C@H](CO)N(Cc1ccncc1)CC31CCN(C(=O)C2CCCCC2)CC1 | -1 | · | 6 | 31* | ·
C/C=C/c1ccc2c(c1)O[C@@H](CN(C)Cc1ccc(F)cc1)[C@H](C)CN([C@H](C)CO)S2(=O)=O | 0 | · | 16* | 12 | -6
CCO[C@H]1OC(C(=O)NCc2nc3ccccc3[nH]2)=C[C@@H](c2csc3ccccc23)[C@@H]1CCCO | 3 | 4 | -1 | -1 | 8
COc1ccc(NC(=O)Nc2ccc3c(c2)C(=O)N([C@@H](C)CO)C[C@@H](C)[C@@H](CN(C)Cc2ccncc2)O3)cc1 | -7 | · | 27* | -8 | ·
Cc1nc2cc(C(=O)N3CCc4ccccc43)ccc2n1-c1ccc(F)c(F)c1 | 0 | 3 | 16* | -3 | 9
Cc1cccc(NS(=O)(=O)c2cccc(C(=O)Nc3cccc(C(=O)O)c3)c2)c1 | 0 | 7 | 4 | 6 | 6
O=C(C[C@@H]1CC[C@@H]2[C@H](COC[C@H](O)CN2S(=O)(=O)c2ccccc2)O1)NCC1CCCCC1 | 3 | · | 3 | 6 | -2

Compound activity (PubChem)
